Rows were chosen to be rich in hits. Some 2.4% of all compounds tested hit in one or more screens of this group.
ANO1 activ – activates or potentiates the mouse TMEM16A chloride channel | hit rate 0.3% among 340,000 | Q8BHY3 | HEK293 TMEM16A/YFP-H148Q/I152L, iodide quench fluorescence; stronger effect = lower value | B-score at 10 µM;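 active = fluorescence-ratio B-score plate-corrected deviation score at least 3 library SD below zero, with starting fluorescence score within 5 deviations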;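 also: channel opened by trigger with iodide after compound preincubation; score built on the fluorescence ratio of max minus min over baseline; more negative score means more quench and so TMEM16A activation or potentiation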
Target sequence (Q8BHY3 whole entry, looked up): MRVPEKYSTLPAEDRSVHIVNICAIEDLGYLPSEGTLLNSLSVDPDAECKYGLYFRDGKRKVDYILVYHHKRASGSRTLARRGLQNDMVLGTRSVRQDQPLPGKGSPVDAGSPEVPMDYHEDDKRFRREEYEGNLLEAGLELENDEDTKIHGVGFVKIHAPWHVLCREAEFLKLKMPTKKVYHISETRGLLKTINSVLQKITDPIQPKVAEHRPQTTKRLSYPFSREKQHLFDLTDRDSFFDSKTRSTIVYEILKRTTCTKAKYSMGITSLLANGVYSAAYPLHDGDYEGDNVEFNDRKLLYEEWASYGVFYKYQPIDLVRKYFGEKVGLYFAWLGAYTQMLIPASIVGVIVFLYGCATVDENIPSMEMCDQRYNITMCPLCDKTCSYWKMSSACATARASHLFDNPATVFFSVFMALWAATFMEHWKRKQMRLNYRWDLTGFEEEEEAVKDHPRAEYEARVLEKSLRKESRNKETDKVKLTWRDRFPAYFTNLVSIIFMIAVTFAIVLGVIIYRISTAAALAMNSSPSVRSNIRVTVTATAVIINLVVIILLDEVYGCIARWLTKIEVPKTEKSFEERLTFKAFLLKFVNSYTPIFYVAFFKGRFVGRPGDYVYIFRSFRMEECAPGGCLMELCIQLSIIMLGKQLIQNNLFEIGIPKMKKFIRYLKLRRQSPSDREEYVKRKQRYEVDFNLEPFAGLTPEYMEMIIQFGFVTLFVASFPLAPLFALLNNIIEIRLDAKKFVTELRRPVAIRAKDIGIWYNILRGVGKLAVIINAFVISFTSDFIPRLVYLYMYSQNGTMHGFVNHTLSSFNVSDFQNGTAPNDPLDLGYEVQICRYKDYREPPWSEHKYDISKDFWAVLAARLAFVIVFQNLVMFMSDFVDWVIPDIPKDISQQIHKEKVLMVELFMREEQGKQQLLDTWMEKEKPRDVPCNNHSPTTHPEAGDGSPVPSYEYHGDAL
DNA FID counter – counter-screen for HCV NS3 helicase inhibitors: DNA intercalator displacement | DNA fluorescent intercalator displacement, fluorescence | inhibition, % at 7.9 µM | hit rate 0.17% among 290,000 | AID 1845; in the data active = inhibition above about 37%;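 also: 0% = vehicle and 100% = reference compound; higher means more ethidium bromide displaced from hairpin DNA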
Apaf-1 inh – inhibitors of human Apaf-1 apoptosome. AID 489030. inhibition, % at 20 µM. reconstituted apoptosome caspase-3 activity, DEVD-Rh110 fluorescence. hit rate 0.71% among 330,000; active = inhibition of at least 40% at 20 µM;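 also: plate controls were DMSO wells for no effect and DEVD-CHO caspase inhibitor wells for full effect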
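System – cell-free apoptosome with Apaf-1, procaspase-3 and caspase-9 · Buffer or medium – pH 7.5 Hepes buffer with CHAPS, BSA, DTT · Also added – cytochrome c with DEVD-Rh110 · Times – 30 min compound preincubation, 50 min activation, room temperature · Technique – Rh110 fluorescence intensity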
UBC13 polyUb – human UBC13 polyubiquitination inhibition; P61088; UBC13 polyubiquitin chain formation, TR-FRET; inhibition, % at 20 µM; hit rate 0.47% among 330,000; AID 485273; in the data active = inhibition above about 45%, passing the limit was not always enough
TMEM16A inh – mouse TMEM16A channel inhibition, primary screen. Q8BHY3. HEK293 TMEM16A/YFP iodide influx fluorescence, ionomycin. normalized B-score (activity score, 25-100; higher = stronger inhibition) at 10 µM. hit rate 1.2% among 310,000. AID 588511;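 active = ratio plate-corrected score three or more library SD toward inhibition, starting fluorescence score within five deviations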;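 also: score derived from kinetic fluorescence span divided by baseline fluorescence per well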
Apaf-1 inh conf – confirmation of Apaf-1 inhibitors. reconstituted apoptosome, caspase-3 DEVD-Rh110 fluorescence. hit rate 25% among 1,800. shares compounds with Apaf-1 inh. inhibition, % at 20 µM;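 active = mean inhibition of at least 40% at 20 µM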;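 also: plate controls were DMSO wells for no effect and DEVD-CHO caspase inhibitor control wells for full effect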
Rh110 interf inh – Rh110 signal interference in Apaf-1 inhibitor counter-screen. 1,800 tested, under 10 active. Rh110 fluorescence interference, quenched caspase reaction. activation (fluorescence interference), % at 20 µM. AID 504615. shares compounds with Apaf-1 inh;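 active = signal rise of 40% or more at 20 µM, treated as a fluorescence artifact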
Apaf1 inh interf – shows fluorescence interference in the Apaf-1 inhibitor assay format; fluorescence interference counterscreen, Apaf-1 assay format; 460 tested, under 10 active; shares compounds with Apaf-1 inh; AID 588538; IC50, µM; call rule not given here
* hit, by the source's call.

What do the screens show for `Cc1ccccc1OCCNc1cc(N2CC(C)NC(C)C2)ccc1[N+](=O)[O-]` (stereo not drawn)?
ANO1 activ: inactive; DNA FID counter: 38.9*; Apaf-1 inh: 56.5*; UBC13 polyUb: 22.4; TMEM16A inh: inactive; Apaf-1 inh conf: 23.5; Rh110 interf inh: 8.6

What do the screens show for `Cc1cccc(NC(=O)C(Cc2ccccc2)n2cccc2)c1` (stereo not drawn)?
ANO1 activ: inactive; DNA FID counter: -7.5; Apaf-1 inh: -5.4; UBC13 polyUb: 2.5; TMEM16A inh: inactive

Results for CCOc1ccc(/C=C/[N+](=O)[O-])c2ccccc12 ?
ANO1 activ: inactive; DNA FID counter: -2.8; Apaf-1 inh: 80.5*; UBC13 polyUb: -44.1; TMEM16A inh: inactive; Apaf-1 inh conf: 23.9; Rh110 interf inh: 1.5

How did Cc1ccc(-n2nc3ccc(N)cc3n2)cc1Cl do in these assays?
ANO1 activ: inactive; DNA FID counter: 1.9; Apaf-1 inh: 96.3*; UBC13 polyUb: -4.5; TMEM16A inh: inactive; Apaf-1 inh conf: 46.8*; Rh110 interf inh: 2.2; Apaf1 inh interf: >100

How did O=[N+]([O-])c1cc([N+](=O)[O-])c2nonc2c1Nc1ccc(O)cc1 do in these assays?
ANO1 activ: inactive; DNA FID counter: 2.5; Apaf-1 inh: 73.9*; UBC13 polyUb: -181.9; TMEM16A inh: inactive; Apaf-1 inh conf: 12.9; Rh110 interf inh: -2.0

What do the screens show for `CC(=O)Nc1ccc(C(=O)COC(=O)c2nc3nc(C)cc(C)n3n2)cc1`?
ANO1 activ: inactive; Apaf-1 inh: 41.2*; UBC13 polyUb: -10.9; Apaf-1 inh conf: 10.0; Rh110 interf inh: 2.3

What do the screens show for `N#Cc1c(N)n(CCNC(=O)c2ccc(Cl)cc2)c2nc3ccccc3nc12`?
ANO1 activ: inactive; DNA FID counter: -9.6; Apaf-1 inh: 66.5*; UBC13 polyUb: -1.7; TMEM16A inh: inactive; Apaf-1 inh conf: 21.6; Rh110 interf inh: 4.4

What do the screens show for `COC(=O)CS(=O)(=O)c1ccsc1C(=O)Nc1ccc(F)cc1`?
ANO1 activ: inactive; DNA FID counter: 4.4; Apaf-1 inh: -9.2; UBC13 polyUb: 4.6; TMEM16A inh: inactive

What do the screens show for `CCOc1cc(S(=O)(=O)NCc2ccccc2)ccc1Br`?
ANO1 activ: inactive; DNA FID counter: -10.9; Apaf-1 inh: 7.4; UBC13 polyUb: 2.4; TMEM16A inh: inactive

What do the screens show for `COc1ccc(-c2onc(C)c2-c2cscn2)c(O)c1`?
ANO1 activ: inactive; DNA FID counter: -2.8; Apaf-1 inh: -2.2; UBC13 polyUb: 5.6; TMEM16A inh: inactive

What do the screens show for `O=c1cc(C=NNc2ccccc2)[nH]c(=O)[nH]1`?
ANO1 activ: inactive

What do the screens show for `COc1ccc2c(c1)c1ccc3c(c1n2C)C(=O)C=CC3=O`?
ANO1 activ: inactive; DNA FID counter: 0.1; Apaf-1 inh: 71.2*; UBC13 polyUb: -34.4; Apaf-1 inh conf: 57.5*; Rh110 interf inh: 5.0; Apaf1 inh interf: >100

How did COc1ccc(C(C)(C)C)cc1NC(=O)CNc1cccc2ccccc12 do in these assays?
ANO1 activ: inactive; DNA FID counter: -6.4; Apaf-1 inh: 43.8*; UBC13 polyUb: -60.3; TMEM16A inh: inactive; Apaf-1 inh conf: 28.8; Rh110 interf inh: 7.0

What do the screens show for `c1ccc(-c2nnc(N3CCN(c4ccccn4)CC3)c3ccccc23)cc1`?
ANO1 activ: inactive; DNA FID counter: -14.6; Apaf-1 inh: 30.9; UBC13 polyUb: 5.9; TMEM16A inh: inactive

How did CCN(Cc1nc2cc(Cl)ccc2c(=O)[nH]1)C(=O)c1cccc(OCc2c(C)noc2C)c1 do in these assays?
ANO1 activ: inactive; Apaf-1 inh: 20.2; UBC13 polyUb: -3.4

Results for O=C(COc1ccccc1)Nc1ccc(S(=O)(=O)N2CCOCC2)cc1 ?
ANO1 activ: inactive; DNA FID counter: 0.7; Apaf-1 inh: 4.0; UBC13 polyUb: 6.2; TMEM16A inh: inactive

What do the screens show for `O=c1cccccc1NCc1ccccc1`?
ANO1 activ: inactive; DNA FID counter: -5.8; Apaf-1 inh: 44.5*; UBC13 polyUb: -18.4; TMEM16A inh: inactive; Apaf-1 inh conf: 6.8; Rh110 interf inh: 6.3

Results for CCN(CC)CCCNC1=C(Cl)C(=O)c2ccccc2C1=O ?
ANO1 activ: inactive; DNA FID counter: 19.6; Apaf-1 inh: 50.4*; UBC13 polyUb: -334.0; TMEM16A inh: inactive; Apaf-1 inh conf: 65.1*; Rh110 interf inh: 4.1; Apaf1 inh interf: >100

Results for O=C(COC(=O)c1cc(Cl)ccc1Cl)NCCN1C(=O)CSC1=O ?
ANO1 activ: inactive; DNA FID counter: -2.9; Apaf-1 inh: 43.2*; UBC13 polyUb: -3.0; TMEM16A inh: inactive; Apaf-1 inh conf: 9.6; Rh110 interf inh: -2.6

How did Cc1[nH]n(-c2ccccc2)c(=O)c1N=Nc1cccc(S(=O)(=O)N2CCOCC2)c1 do in these assays?
ANO1 activ: inactive; DNA FID counter: -2.0; Apaf-1 inh: 45.7*; UBC13 polyUb: -71.7; TMEM16A inh: inactive; Apaf-1 inh conf: 8.8; Rh110 interf inh: 2.2

Results for O=C(c1ccco1)N1CCN(C(=O)c2cn(-c3ccccc3)nc2-c2ccc(F)cc2)CC1 ?
ANO1 activ: inactive; Apaf-1 inh: 72.0*; UBC13 polyUb: 0.8; Apaf-1 inh conf: 15.2; Rh110 interf inh: 6.1

How did COc1ccc(-c2cc(-c3ccc(F)cc3)nc(N3CCN(C)CC3)n2)cc1 do in these assays?
ANO1 activ: inactive; DNA FID counter: 9.9; Apaf-1 inh: 65.3*; UBC13 polyUb: 21.7; TMEM16A inh: inactive; Apaf-1 inh conf: 6.5; Rh110 interf inh: 8.9

Results for CC(C)c1ccc(NC(=O)COC(=O)c2nn(C)c(=O)c3ccccc23)cc1 ?
ANO1 activ: inactive; Apaf-1 inh: -7.1; UBC13 polyUb: 8.5

Results for N#Cc1ccc(NC(=S)NC(=O)C2CCCCC2)cc1 ?
ANO1 activ: inactive; Apaf-1 inh: 7.7; UBC13 polyUb: 0.3

How did Cc1ccc(N2CC(C(=O)OCC(=O)Nc3ccc(Cl)cc3)CC2=O)cc1 (stereo not drawn) do in these assays?
ANO1 activ: inactive; Apaf-1 inh: -4.4; UBC13 polyUb: 12.6

Results for CC(=O)COC(=O)CCc1nc2ccccc2[nH]c1=O ?
ANO1 activ: inactive; DNA FID counter: -3.2; Apaf-1 inh: -33.7; UBC13 polyUb: 42.5; TMEM16A inh: inactive
